Consider 6 compounds from ChEMBL document CHEMBL4229446, “Development of Novel Monoamine Oxidase-B (MAO-B) Inhibitors with Reduced Blood-Brain Barrier Permeability for the Potential Management of Noncentral Nervous System (CNS) Diseases” (J Med Chem, 2018).

System in one series: not listed separately
Kind of series: Cmax in C57BL/6 mouse plasma at 22 mg/kg, iv administered as single dose measured 24 hrs by UPLC-MS/MS analysis. In kind it is ADME, organism-based. On the set-up: dose 22 mg/kg, route intravenous.
Settings: not given
Summed up: (§1)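 21 animals dosed at 0 min, 3 sacrificed at each of 0, 5, 15, 30 min, 1, 4 and 24 h. Plasma was extracted by protein precipitation with phospholipid removal. Brain was weighed, bead-homogenised in 50 mM ammonium formate and extracted in acidified organic solvent. Quantified by UPLC-MS/MS (MRM). Brain ng/g taken as ng/mL. Parameters came from noncompartmental analysis. Kp = AUClast brain/plasma.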
On to `C[C@H](Cc1ccc(OCc2ccc(Cl)c(Cl)c2)cc1)N(C)CC(=O)O`, for which the Cmax was 16200 ng/mL.

System in the next series: not listed separately
The series can be described thus: Apparent half-life of the terminal disposition phase in C57BL/6 mouse plasma at 22 mg/kg, iv administered as single dose measured 24 hrs by UPLC-MS/MS analysis. In kind it is ADME, organism-based. The note with it: read-out: t1/2 lambda z (converted). The gist of the method:
as §1
`C[C@H](Cc1ccc(OCc2ccc(Cl)c(Cl)c2)cc1)N(C)CC(=O)O`: the half-life was 3.97 h.

The subject of a further series is P-gp (MDR1). The series can be described thus: Efflux ratio of apparent permeability in MDCK2-MDR1 cells at 10 uM after 1 hr in absence of P-gp inhibitor verapamil by UPLC-MS/MS analysis. In kind it is ADME, cell-based, Canis lupus familiaris. The note with it: dog, MDCK-MDR1. Summed up: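 MDCK-WT (MEM-α/10% FBS) or MDCK-MDR1 II (DMEM/10% FBS) cells were grown 3 days on 12-well transwells. Integrity was checked by TEER and 100 μM Lucifer yellow. Cells were washed in HBSS/10 mM HEPES. Compound at 10 μM was added apically or basally, in triplicate, ±100 μM verapamil. Receiver sampled at 1 h by UPLC-MS/MS. Efflux ratio = Papp B→A / Papp A→B.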
Consider `C[C@H](Cc1ccc(OCc2ccc(Cl)c(Cl)c2)cc1)N(C)CC(=O)O`, for which the efflux ratio at 1 h, 10 µM came out at 3.07.

Turning to `O=C(O)COCCN1CCN(C(c2ccccc2)c2ccc(Cl)cc2)CC1` (stereo not given) [CETIRIZINE], the efflux ratio at 1 h, 10 µM worked out at 4.12.

System in the next series: not listed separately
Kind of series: Metabolic stability in human plasma assessed as parent compound remaining at 5 uM after 4 hrs by UPLC-MS/MS analysis. In kind it is ADME, cell-free. The conditions noted are these: read-out: Stability. The gist of the method: (§2)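 Compound at 5 μM was incubated in mouse or human plasma at 37 °C with shaking. Sampled at 0, 5, 15, 30, 60, 120 and 240 min and stopped with ice-cold acetonitrile/0.1% formic acid containing internal standard. Supernatants analysed by UPLC-MS/MS for parent remaining. Run in triplicate.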
For the compound `C[C@H](Cc1ccc(OCc2ccc(Cl)c(Cl)c2)cc1)N(C)CC(=O)O`, the remaining at 4 h, 5 µM is no less than 75%.

Another series has as its system Mus musculus. Kind of series: Acute toxicity in C57BL/6 mouse assessed as abnormal clinical signs at […], iv administered as single dose measured after 24 hrs post-injection. In kind it is organism-based. The note with it: in vivo.
For `C[C@H](Cc1ccc(OCc2ccc(Cl)c(Cl)c2)cc1)N(C)CC(=O)O`, the Activity entry is “Non-Toxic”.

Another series deals with T1, Amine oxidase [flavin-containing] A (Homo sapiens, UniProt P21397).
T1 sequence (P21397 whole entry): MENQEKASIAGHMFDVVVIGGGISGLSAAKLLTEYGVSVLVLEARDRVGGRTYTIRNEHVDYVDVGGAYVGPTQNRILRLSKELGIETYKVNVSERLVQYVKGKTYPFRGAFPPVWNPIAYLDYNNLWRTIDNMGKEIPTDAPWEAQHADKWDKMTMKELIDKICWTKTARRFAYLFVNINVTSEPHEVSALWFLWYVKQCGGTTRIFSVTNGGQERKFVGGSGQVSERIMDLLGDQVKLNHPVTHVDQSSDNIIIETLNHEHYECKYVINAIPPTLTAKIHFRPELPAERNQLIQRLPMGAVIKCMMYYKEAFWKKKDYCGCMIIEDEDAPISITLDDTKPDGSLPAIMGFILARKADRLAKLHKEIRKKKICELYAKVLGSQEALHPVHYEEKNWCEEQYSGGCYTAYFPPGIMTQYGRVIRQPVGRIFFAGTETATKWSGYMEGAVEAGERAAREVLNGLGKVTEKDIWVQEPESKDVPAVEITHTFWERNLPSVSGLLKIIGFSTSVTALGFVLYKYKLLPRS
The series can be described thus: Inhibition of human recombinant MAO-A expressed in baculovirus infected BTI-TN-5B1-4 insect cells using tyramine as substrate preincubated for 1 hr followed by substrate addition and measured after 30 mins by resazurin dye-based fluorescence assay.
Settings: not given
`C[C@H](Cc1ccc(OCc2cc(Cl)ccc2Cl)cc1)N(C)CC(=O)O`: the IC50 is greater than 50 µM.

On to `C[C@H](Cc1ccc(OCc2ccccc2C#N)cc1)N(C)CC(=O)O`, for which the IC50 was greater than 50 µM.

In the case of `C[C@H](Cc1ccc(OCc2ccc(C#N)cc2)cc1)N(C)CC(=O)O`, the IC50 was greater than 50 µM.

With `CN(CC(=O)O)[C@H](COCc1ccccc1)Cc1ccc(OCc2ccccc2)cc1`, the IC50 is greater than 50 µM.

`C[C@H](Cc1ccc(OCc2ccc(Cl)c(Cl)c2)cc1)N(C)CC(=O)O`: the IC50 turned out to be 41.4 µM.

System in a further series: not listed separately
Kind of series: Metabolic stability in cryopreserved mouse hepatocytes assessed as parent compound remaining at 1 uM after 60 mins by UPLC-MS/MS analysis. In kind it is ADME, cell-based, Hepatocyte. The note with it: read-out: Stability.
With `C[C@H](Cc1ccc(OCc2ccc(Cl)c(Cl)c2)cc1)N(C)CC(=O)O`, the remaining at 1 h, 1 µM is no less than 90%.

System in another series: not listed separately
The series can be described thus: Tmax in C57BL/6 mouse plasma at 22 mg/kg, iv administered as single dose measured 24 hrs by UPLC-MS/MS analysis. In kind it is ADME, organism-based.
Settings: not given
Summed up:
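Plasma cleaned by protein precipitation with phospholipid removal, then UPLC-MS/MS in MRM mode. Tmax obtained by noncompartmental analysis.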
For `C[C@H](Cc1ccc(OCc2ccc(Cl)c(Cl)c2)cc1)N(C)CC(=O)O`, the Tmax was determined as 5 min.

System in another series: not listed separately
The series can be described thus: Cmax in C57BL/6 mouse brain at 22 mg/kg, iv administered as single dose measured 24 hrs by UPLC-MS/MS analysis. In kind it is ADME, organism-based.
Settings: not given
Details: dose 22 mg/kg, route intravenous. The gist of the method: as §1
For `C[C@H](Cc1ccc(OCc2ccc(Cl)c(Cl)c2)cc1)N(C)CC(=O)O`, the peak level (Cmax) was 455 ng/mL.

A further series deals with Mus musculus. Kind of series: Acute toxicity in C57BL/6 mouse assessed as abnormal clinical signs at […], po administered as single dose measured after 24 hrs post-injection. In kind it is organism-based. The note with it: in vivo.
As for `C[C@H](Cc1ccc(OCc2ccc(Cl)c(Cl)c2)cc1)N(C)CC(=O)O`, the Activity entry is “Non-Toxic”.

System in another series: not listed separately
The series can be described thus: Tmax in C57BL/6 mouse brain at 22 mg/kg, iv administered as single dose measured 24 hrs by UPLC-MS/MS analysis.
Settings: not given
In kind it is ADME, organism-based. Summed up: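 Brains weighed, portion bead-homogenised in 50 mM ammonium formate, extracted in acidified organic solvent, quantified by UPLC-MS/MS. ng/g taken as ng/mL. Tmax from noncompartmental analysis.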
With `C[C@H](Cc1ccc(OCc2ccc(Cl)c(Cl)c2)cc1)N(C)CC(=O)O`, the Tmax worked out at 4 h.

System in another series: not listed separately
The series can be described thus: Efflux ratio of apparent permeability in MDCK-WT cells at 10 uM after 1 hr in absence of P-gp inhibitor verapamil by UPLC-MS/MS analysis. The note with it: dog.
Turning to `C[C@H](Cc1ccc(OCc2ccc(Cl)c(Cl)c2)cc1)N(C)CC(=O)O`, the efflux ratio at 1 h, 10 µM came to 1.45.

Consider `O=C(O)COCCN1CCN(C(c2ccccc2)c2ccc(Cl)cc2)CC1` (stereo not given) [CETIRIZINE], for which the efflux ratio at 1 h, 10 µM came to 3.

System in a further series: not listed separately
The series can be described thus: Ratio of AUClast in brain to plasma in C57BL/6 mouse at 22 mg/kg, iv administered as single dose measured 24 hrs by UPLC-MS/MS analysis. In kind it is ADME, organism-based.
Settings: not given
Summed up:
as §1
With `C[C@H](Cc1ccc(OCc2ccc(Cl)c(Cl)c2)cc1)N(C)CC(=O)O`, the Kp at 24 h was 0.09.

System in the next series: not listed separately
The series can be described thus: Metabolic stability in mouse plasma assessed as parent compound remaining at 5 uM after 4 hrs by UPLC-MS/MS analysis. In kind it is ADME, cell-free. The conditions noted are these: read-out: Stability. Summed up:
as §2
For `C[C@H](Cc1ccc(OCc2ccc(Cl)c(Cl)c2)cc1)N(C)CC(=O)O`, the remaining at 4 h, 5 µM was no less than 75%.

System in another series: not listed separately
The series can be described thus: Metabolic stability in human liver microsomes assessed as parent compound remaining at 1 uM after 60 mins by UPLC-MS/MS analysis. The conditions noted are these: liver microsomes, read-out: Stability. In kind it is ADME, microsome. Summed up:
(§3)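 Compound at 1 μM with 0.5 mg/mL mouse or human liver microsomes in 100 mM potassium phosphate pH 7.4, 3.3 mM MgCl2, 1 mM NADPH, at 37 °C. Started with NADPH; minus-NADPH control run. Stopped at 0, 5, 15, 30, 45 and 60 min with acetonitrile/formic acid plus internal standard. Parent remaining by UPLC-MS/MS, in triplicate.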
For the compound `C[C@H](Cc1ccc(OCc2ccc(Cl)c(Cl)c2)cc1)N(C)CC(=O)O`, the remaining at 1 h, 1 µM is no less than 90%.

System in another series: not listed separately
Kind of series: AUClast in C57BL/6 mouse plasma at 22 mg/kg, iv administered as single dose measured 24 hrs by UPLC-MS/MS analysis. In kind it is ADME, organism-based. Details: dose 22 mg/kg, time 0 - last, route intravenous.
Settings: not given
The gist of the method:
as §1
The compound `C[C@H](Cc1ccc(OCc2ccc(Cl)c(Cl)c2)cc1)N(C)CC(=O)O` yielded an AUC(0-t) at 24 h of 82000 ng·h/mL.

Another series has as its target T2, Amine oxidase [flavin-containing] B (Homo sapiens, UniProt P27338).
T2 sequence (P27338 whole entry): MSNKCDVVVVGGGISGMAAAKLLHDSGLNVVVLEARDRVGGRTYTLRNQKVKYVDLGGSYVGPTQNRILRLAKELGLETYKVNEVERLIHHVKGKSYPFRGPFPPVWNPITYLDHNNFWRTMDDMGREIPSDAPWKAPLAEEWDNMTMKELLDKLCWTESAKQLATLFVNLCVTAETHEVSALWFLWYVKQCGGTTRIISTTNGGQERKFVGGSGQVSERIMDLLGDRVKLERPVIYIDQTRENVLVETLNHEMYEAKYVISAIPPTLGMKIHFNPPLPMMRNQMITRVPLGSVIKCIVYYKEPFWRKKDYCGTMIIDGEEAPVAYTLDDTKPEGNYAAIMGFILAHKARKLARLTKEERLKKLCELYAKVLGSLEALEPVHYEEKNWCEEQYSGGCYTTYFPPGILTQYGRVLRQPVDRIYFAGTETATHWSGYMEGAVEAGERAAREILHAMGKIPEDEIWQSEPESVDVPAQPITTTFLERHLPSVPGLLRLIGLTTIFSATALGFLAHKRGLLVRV
Kind of series: Inhibition of human recombinant MAO-B expressed in baculovirus infected BTI-TN-5B1-4 insect cells using benzylamine as substrate preincubated for 1 hr followed by substrate addition and measured after 30 mins by resazurin dye-based fluorescence assay. In kind it is cell-based.
Settings: not given
`C[C@H](Cc1ccc(OCc2cc(Cl)ccc2Cl)cc1)N(C)CC(=O)O`: the IC50 came out at 1.38 µM.

On to `C[C@H](Cc1ccc(OCc2ccccc2C#N)cc1)N(C)CC(=O)O`, for which the half-maximal inhibitory concentration (IC50) was found to be 14.1 µM.

`C[C@H](Cc1ccc(OCc2ccc(C#N)cc2)cc1)N(C)CC(=O)O`: the IC50 was determined as 3.75 µM.

In the case of `CN(CC(=O)O)[C@H](COCc1ccccc1)Cc1ccc(OCc2ccccc2)cc1`, the IC50 came to 8 µM.

Take `C[C@H](Cc1ccc(OCc2ccc(Cl)c(Cl)c2)cc1)N(C)CC(=O)O`: the IC50 stood at 0.218 µM.

System in a further series: not listed separately
Kind of series: Metabolic stability in mouse liver microsomes assessed as parent compound remaining at 1 uM after 60 mins in presence of NADPH by UPLC-MS/MS analysis. In kind it is ADME, microsome. The note with it: read-out: Stability. The gist of the method: as §3
For the compound `C[C@H](Cc1ccc(OCc2ccc(Cl)c(Cl)c2)cc1)N(C)CC(=O)O`, the remaining at 1 h, 1 µM stood at 89.5%.

System in a further series: not listed separately
The series can be described thus: AUClast in C57BL/6 mouse brain at 22 mg/kg, iv administered as single dose measured 24 hrs by UPLC-MS/MS analysis. In kind it is ADME, organism-based. On the set-up: dose 22 mg/kg, route intravenous, time 0 - last.
Settings: not given
Summed up:
as §1
In turn, `C[C@H](Cc1ccc(OCc2ccc(Cl)c(Cl)c2)cc1)N(C)CC(=O)O` yielded an AUC(0-t) at 24 h of 7450 ng·h/mL.

For the next series, the system named is Mus musculus. The series can be described thus: Acute toxicity in C57BL/6 mouse assessed as abnormal clinical signs at […], sc administered as single dose measured after 24 hrs post-injection. In kind it is organism-based. The conditions noted are these: in vivo.
As for `C[C@H](Cc1ccc(OCc2ccc(Cl)c(Cl)c2)cc1)N(C)CC(=O)O`, the Activity entry is “Non-Toxic”.
